Assay results from different studies.
Lines come from different studies, so protocols differ.
Target: Tyrosine-protein kinase Srms (SRMS, Homo sapiens, UniProt Q9H3Y6)

| SMILES | effect on | action | technique | concentration | quantity | result |
| --- | --- | --- | --- | --- | --- | --- |
| O=C1Nc2ccc(Cl)cc2C1=Cc1cc(Cl)c(O)c(Cl)c1 | cell-free assay |  |  | 0.5 µM | remaining signal | 86.3% |
| O=C(NC[C@@H]1[C@H]2CN(C(=O)OCc3cc(C(F)(F)F)cc(C(F)(F)F)c3)C[C@@H]12)c1ccc2[nH]nnc2c1 | cell-free assay |  | competition with immobilised ligand | 1 µM | remaining binding | 83% |
| N#CCCc1ccc2c(c1)-c1[nH]c3ccc([N+](=O)[O-])cc3c1CC(=O)N2 | cell-free assay |  |  | 0.5 µM | remaining signal | 78.6% |
| CC(C)(C)c1nc(-c2cccc(NS(=O)(=O)c3c(F)cccc3F)c2F)c(-c2ccnc(N)n2)s1 | enzyme activity | inhibitor | radiometric | 1 µM | remaining activity | 10% |
| CC(C)(O)[C@H]1CC[C@H](Nc2ccc3ncc(-c4cccc(C(F)(F)F)c4)n3n2)CC1 | enzyme activity | inhibitor |  | 1 µM | remaining activity | 96.5% |
| COc1cc2ncnc(Nc3ccc(Oc4ccccc4)cc3C)c2cc1OC | enzyme activity | inhibitor |  | 1 µM | inhibition | 84% |
| Cc1ccc(C(=O)Nc2ccc(CN3CCN(C)CC3)c(C(F)(F)F)c2)cc1C#Cc1cnc2cccnn12 | enzyme activity | inhibitor |  | 23.5 nM | remaining activity | 40% |
| O=C(Nc1ccc(Oc2ccc(F)cc2)cc1)N1CCc2ncccc2[C@H]1c1ccc(F)cc1 | cell-free assay |  | competition with immobilised ligand | 1 µM | remaining binding | 94% |
| Nc1ncnc2occ(-c3ccc(NC(=O)Nc4cc(C(F)(F)F)ccc4F)cc3)c12 | cell-free assay | inhibitor |  | 20 µM | remaining signal | 0.8% |
| C[C@H](c1ccnc(Nc2nc3ccc(-c4cc(N(C)C)ncn4)cc3[nH]2)c1)N1CCN(C(=O)CC(F)(F)F)CC1 | cell-free assay |  | competition with immobilised ligand | 0.1 µM | remaining binding | 97% |
| CC/C(=N\NC(=O)NCc1cccc(O)c1)c1ccc(O)c(C)c1O | enzyme activity | inhibitor |  | 0.1 µM | inhibition | 1.1% |
| C[C@H](c1ccc(F)cc1)N(Cc1cccc(C(=O)O)c1)C(=O)c1cnc2ccccc2c1 | cell-free assay |  | competition with immobilised ligand | 1 µM | remaining binding | 100% |
| Cc1sc(C(=O)NC2COC2)cc1-n1cc(NC(=O)Nc2c(F)cccc2Cl)cn1 | enzyme activity | inhibitor |  | 10 µM | remaining activity | 104% |
